In one assay the test system is MCF7. The assay is described as follows: Antiproliferative activity against human MCF7 cells after 48 hrs by CellTiter 96 AQueous one solution cell proliferation assay. Particulars: MCF7, 48 h. The assay is classed as functional, cell-based. Put shortly: (§1)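 Cells plated at 8000/well; test agents dissolved in DMSO and tested at 80, 8, 0.8, 0.08 and 0.008 μg/mL for 48 h at 37°C, 5% CO2. PC3 and CaSki were grown in RPMI-1640, MCF7 in Eagle's MEM, with 10% FBS and 2 mM glutamine. Podophyllotoxin served as positive control. Viability read by MTS-type reagent absorbance at 450 nm. Triplicates in three independent experiments; IC50 by regression.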

Assay [1] concerns PC-3. The assay is described as follows: Induction of apoptosis in human PC3 cells assessed as upregulation of Bax mRNA expression after 48 hrs by RT-PCR analysis. The assay is classed as functional, cell-based. Put shortly: (§2)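 PC3 cells (1.25×10^5) were treated 48 h, then RNA was isolated. Bcl-2 and Bax mRNA were measured by RT-PCR with GAPDH as internal control.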
Assay [2] concerns PC-3. The assay is described as follows: Antiproliferative activity against human PC3 cells after 48 hrs by CellTiter 96 AQueous one solution cell proliferation assay. The note with it: PC-3, 48 h. In kind it is functional, cell-based. The essentials: as §1
For assay [3], the system named is PC-3. The assay is described as follows: Induction of apoptosis in human PC3 cells assessed as chromatin condensation at IC50 after 48 hrs by acridine orange/ethidium bromide staining-based epifluorescence microscopic analysis. In kind it is functional, cell-based.
The test system of assay [4] is PC-3. Briefly: Induction of apoptosis in human PC3 cells assessed as formation of apoptotic bodies at IC50 after 48 hrs by acridine orange/ethidium bromide staining-based epifluorescence microscopic analysis. In kind it is functional, cell-based.
For assay [5], the system named is PC-3. The assay is described as follows: Cell cycle arrest in human PC3 cells assessed as accumulation at sub-G1 phase at 8.2 uM after 48 hrs by RNAse/propidium iodide staining-based flow cytometric analysis (reference value: 0.00%). In kind it is functional. A general note: In flow cytometry, cells or beads pass a laser one at a time.
Assay [6] concerns PC-3. The assay is described as follows: Cell cycle arrest in human PC3 cells assessed as accumulation at G2/M phase at 8.2 uM after 48 hrs by RNAse/propidium iodide staining-based flow cytometric analysis (reference value: 24.9%). The assay is classed as functional.
Assay [7] relates to PC-3. Briefly: Induction of apoptosis in human PC3 cells assessed as increase in caspase 3/7 activity by Caspase 3/7-Glo luminescence assay. The assay is classed as functional, cell-based. Put shortly: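 PC3 cells (8000) were treated, and caspase-3/7 activity was then read by Caspase-Glo 3/7 luminescence. Results are relative luminescence units versus untreated control; paclitaxel was included as a comparator.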

In assay [8] the test system is PC-3. Briefly: Cell cycle arrest in human PC3 cells assessed as accumulation at G1 phase at 8.2 uM after 48 hrs by RNAse/propidium iodide staining-based flow cytometric analysis (reference value: 55.6%). The assay is classed as functional.
In assay [9] the test system is PC-3. The assay is described as follows: Induction of apoptosis in human PC3 cells assessed as plasma membrane blebbing at IC50 after 48 hrs by acridine orange/ethidium bromide staining-based epifluorescence microscopic analysis. The assay is classed as functional, cell-based.
Assay [10] deals with PC-3. Briefly: Induction of apoptosis in human PC3 cells assessed as down regulation of Bcl2 mRNA expression after 48 hrs by RT-PCR analysis. The assay is classed as functional, cell-based. The essentials: as §2
The subject of assay [11] is PC-3. The assay is described as follows: Cell cycle arrest in human PC3 cells assessed as accumulation at S phase at 8.2 uM after 48 hrs by RNAse/propidium iodide staining-based flow cytometric analysis (reference value: 19.7%). The assay is classed as functional.
The subject of a further assay is BJ. Briefly: Cytotoxicity against human BJ cells after 48 hrs by CellTiter 96 AQueous one solution cell proliferation assay. In kind it is cell-based.
In assay [12] the test system is PC-3. The assay is described as follows: Cell cycle arrest in human PC3 cells assessed as accumulation at G2/M phase at 0.12 uM after 48 hrs by RNAse/propidium iodide staining-based flow cytometric analysis (reference value: 24.9%). The assay is classed as functional.
The subject of assay [13] is PC-3. Briefly: Induction of apoptosis in human PC3 cells assessed as plasma membrane blebbing at 0.005 uM after 48 hrs by acridine orange/ethidium bromide staining-based epifluorescence microscopic analysis. The assay is classed as functional, cell-based. Put shortly:
(§3)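 PC3 cells, 25000 per well in 24-well plates, treated 48 h; H2O2 30 min served as apoptosis control, boiling at 95°C for 10 sec as necrosis control. Cells then exposed to acridine orange/ethidium bromide (100 μg/mL each) and examined by fluorescence microscopy. Scored by nuclear morphology: chromatin condensation, orange condensed chromatin (late apoptosis), apoptotic bodies.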

The subject of assay [14] is PC-3. Briefly: Cell cycle arrest in human PC3 cells assessed as accumulation at sub-G1 phase at 0.12 uM after 48 hrs by RNAse/propidium iodide staining-based flow cytometric analysis (reference value: 0.00%). In kind it is functional.
Assay [15] relates to PC-3. The assay is described as follows: Cell cycle arrest in human PC3 cells assessed as accumulation at G1 phase at 0.12 uM after 48 hrs by RNAse/propidium iodide staining-based flow cytometric analysis (reference value: 55.6%). In kind it is functional.
The next assay deals with Ca-Ski. The assay is described as follows: Antiproliferative activity against human CaSki cells after 48 hrs by CellTiter 96 AQueous one solution cell proliferation assay. In kind it is functional, cell-based. Put shortly:
as §1

Assay [16] concerns PC-3. Briefly: Induction of apoptosis in human PC3 cells assessed as chromatin condensation at 0.005 uM after 48 hrs by acridine orange/ethidium bromide staining-based epifluorescence microscopic analysis. The assay is classed as functional, cell-based. The essentials: as §3
The test system of assay [17] is PC-3. Briefly: Induction of apoptosis in human PC3 cells assessed as formation of apoptotic bodies at 0.005 uM after 48 hrs by acridine orange/ethidium bromide staining-based epifluorescence microscopic analysis. In kind it is functional, cell-based. The essentials: as §3
Assay [18] is described as follows: Antiproliferative activity against human HF6 cells after 48 hrs by CellTiter 96 AQueous one solution cell proliferation assay. In kind it is functional, cell-based.
The test system of assay [19] is PC-3. Briefly: Cell cycle arrest in human PC3 cells assessed as accumulation at S phase at 0.12 uM after 48 hrs by RNAse/propidium iodide staining-based flow cytometric analysis (reference value: 19.7%). In kind it is functional.
Assay [20] relates to PC-3. Briefly: Cell cycle arrest in human PC3 cells assessed as accumulation at sub-G1 phase at 11.81 uM after 48 hrs by RNAse/propidium iodide staining-based flow cytometric analysis (reference value: 0.00%). The assay is classed as functional.
The subject of assay [21] is PC-3. The assay is described as follows: Cell cycle arrest in human PC3 cells assessed as accumulation at G2/M phase at 11.81 uM after 48 hrs by RNAse/propidium iodide staining-based flow cytometric analysis (reference value: 24.9%). The assay is classed as functional.
Assay [22] concerns PC-3. The assay is described as follows: Cell cycle arrest in human PC3 cells assessed as accumulation at S phase at 11.81 uM after 48 hrs by RNAse/propidium iodide staining-based flow cytometric analysis (reference value: 19.7%). The assay is classed as functional.
For assay [23], the system named is PC-3. The assay is described as follows: Cell cycle arrest in human PC3 cells assessed as accumulation at G1 phase at 11.81 uM after 48 hrs by RNAse/propidium iodide staining-based flow cytometric analysis (reference value: 55.6%). In kind it is functional.
In assay [24] the test system is PC-3. Briefly: Cell cycle arrest in human PC3 cells assessed as accumulation at G2/M phase at 13.75 uM after 48 hrs by RNAse/propidium iodide staining-based flow cytometric analysis (reference value: 24.9%). In kind it is functional.
For assay [25], the system named is PC-3. Briefly: Cell cycle arrest in human PC3 cells assessed as accumulation at sub-G1 phase at 13.75 uM after 48 hrs by RNAse/propidium iodide staining-based flow cytometric analysis (reference value: 0.00%). The assay is classed as functional.
Assay [26] deals with PC-3. Briefly: Cell cycle arrest in human PC3 cells assessed as accumulation at G1 phase at 13.75 uM after 48 hrs by RNAse/propidium iodide staining-based flow cytometric analysis (reference value: 55.6%). The assay is classed as functional.
The test system of assay [27] is PC-3. Briefly: Cell cycle arrest in human PC3 cells assessed as accumulation at S phase at 13.75 uM after 48 hrs by RNAse/propidium iodide staining-based flow cytometric analysis (reference value: 19.7%). In kind it is functional.
Assay [28] deals with PC-3. Briefly: Antiproliferative activity against human PC3 cells after 72 hrs by CyQuant dye-based assay. The assay is classed as functional, cell-based. The note with it: PC-3, 72 h.

Active and inactive are the calls of the source. The calls are words filed in the database; no cut-off is given here.

With `CCOc1ccc(C(=O)/C=C/c2ccccc2)c(O)c1`, the IC50 (usually the concentration needed to halve the response being measured) with MCF7 was greater than 50 µM; in the assay with PC-3 [2], 8.2 µM; in the assay on BJ, 208 µM. The outcome in the assay on PC-3 [1], in the assay with PC-3 [3], with PC-3 [4], in the assay on PC-3 [7], with PC-3 [9] and in the assay with PC-3 [10] was Active. In addition, the Activity came out at 17.9% in the assay with PC-3 [5], 50.1% in the assay on PC-3 [6], 24.3% with PC-3 [8] and 7.69% with PC-3 [11].
Take `COc1cc([C@@H]2c3cc4c(cc3[C@H](O)[C@H]3COC(=O)[C@H]23)OCO4)cc(OC)c1OC` [PODOFILOX]: the Activity came out at 47% with PC-3 [12], 35.6% in the assay with PC-3 [14], 8.31% in the assay on PC-3 [15] and 9.82% in the assay on PC-3 [19]. Further, the outcome in the assay with PC-3 [13], in the assay with PC-3 [16] and in the assay with PC-3 [17] was Active. In addition, the IC50 in the assay on MCF7 is 0.28 µM; with PC-3 [2] it was 0.12 µM; in the assay with Ca-Ski, 0.3 µM; with BJ it was 5 µM; in [18], 0.0369 µM.
On to `COc1ccc(C(=O)/C=C/c2ccccc2)c(O)c1`, for which the Activity was determined as 13.6% with PC-3 [20], 27.1% in the assay with PC-3 [21], 16% in the assay on PC-3 [22] and 46.8% in the assay with PC-3 [23]. Further, the half-maximal inhibitory concentration (IC50) in the assay on MCF7 is greater than 50 µM; in the assay with PC-3 [2], 11.8 µM; in the assay with BJ, 239 µM; in assay [18], greater than 50 µM. The outcome in the assay with PC-3 [1], with PC-3 [3], in the assay with PC-3 [4], with PC-3 [7], with PC-3 [9] and in the assay on PC-3 [10] was Active.
Take `CC(=O)Oc1ccc(C(=O)/C=C/c2ccccc2)c(O)c1`: the IC50 in the assay on MCF7 was greater than 50 µM; in the assay on PC-3 [2], 10 µM; with Ca-Ski it was greater than 50 µM; with BJ, 21.3 µM; in assay [18] it was greater than 50 µM.
In the case of `O=C(/C=C/c1ccccc1)c1ccc(O)cc1O` [2',4'-DIHYDROXYCHALCONE], the Activity in the assay on PC-3 [24] is 40.8%; in the assay with PC-3 [25], 16.3%; in the assay on PC-3 [26], 32.2%; in the assay on PC-3 [27] it was 10.7%. For the same molecule, the IC50 with MCF7 is greater than 50 µM; with PC-3 [2] it was 13.8 µM; in the assay with BJ, 262 µM. In addition, the result in the assay on PC-3 [1], with PC-3 [3], with PC-3 [4], with PC-3 [7], in the assay on PC-3 [9] and in the assay on PC-3 [10] was Active.
As for `O=C(/C=C/c1ccccc1O)c1ccccc1O`, the IC50 with PC-3 [28] amounted to 10.3 µM.
Consider `CCCOc1ccc(C(=O)/C=C/c2ccccc2)c(O)c1`, for which the IC50 in the assay with MCF7 was greater than 50 µM; in the assay with PC-3 [2] it was 8.08 µM; with Ca-Ski it was greater than 50 µM; in the assay on BJ it was 16 µM.
As for `COc1ccc(C(=O)/C=C/c2ccccc2)c(O)c1Br`, the IC50 in the assay on MCF7 is greater than 50 µM; in the assay with PC-3 [2], 47.8 µM; in the assay on Ca-Ski, greater than 50 µM; in [18], greater than 50 µM.
Regarding `COc1cc(O)c(C(=O)/C=C/c2ccccc2)cc1I`, the IC50 (with MCF7; with PC-3 [2]; in the assay with Ca-Ski; in [18]) was greater than 50 µM in each case.
For `O=C(/C=C/c1ccccc1)c1ccc(OCc2ccccc2)cc1O`, the IC50 was greater than 50 µM with MCF7, 34.7 µM in the assay with PC-3 [2] and greater than 50 µM with Ca-Ski.
For the molecule `COc1ccc(C(=O)/C=C/c2ccccc2)c(O)c1I`, the IC50 is greater than 50 µM with MCF7, 34 µM with PC-3 [2], greater than 50 µM in the assay with Ca-Ski and greater than 50 µM in assay [18].
Turning to `COc1ccc(C(=O)CCc2ccccc2)c(O)c1`, the IC50 (in the assay with MCF7; with PC-3 [2]; in the assay on Ca-Ski; in [18]) was greater than 50 µM in each case.
On to `COc1cc(O)c(C(=O)/C=C/c2ccccc2)cc1Br`, for which the IC50 in the assay with MCF7 is greater than 50 µM; in the assay on PC-3 [2], greater than 50 µM; in the assay on Ca-Ski, greater than 50 µM; in [18], 38.9 µM.

For the origin of these results see ChEMBL document CHEMBL4308899, “Design, synthesis and QSAR study of 2'-hydroxy-4'-alkoxy chalcone derivatives that exert cytotoxic activity by the mitochondrial apoptotic pathway” (Bioorg Med Chem, 2019).
